The text below walks through data of ChEMBL document CHEMBL2390920, “8-Benzamidochromen-4-one-2-carboxylic acids: potent and selective agonists for the orphan G protein-coupled receptor GPR35” (J Med Chem, 2013).

The target in assay [1] is T1, G-protein coupled receptor 55 (Homo sapiens, UniProt Q9Y2T6). The assay can be described thus: Antagonist activity at human GPR55 expressed in CHO cells assessed as inhibition of lysophosphotidylinositol-induced beta-arrestin recruitment at 10 uM preincubated for 30 mins followed by lysophosphotidylinositol induction by beta-galactosidase reporter gene assay relative to control. It is filed as functional, cell-based. The essentials: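 Human GPR55 PathHunter CHO cells were preincubated 30 min with compound, then stimulated with LPI (final 1 µM). After 90 min, detection reagent was added and luminescence read 60 min later. Screening was at 10 µM; full concentration-inhibition curves were run for selected compounds to give IC50.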
T1 sequence (Q9Y2T6 whole entry): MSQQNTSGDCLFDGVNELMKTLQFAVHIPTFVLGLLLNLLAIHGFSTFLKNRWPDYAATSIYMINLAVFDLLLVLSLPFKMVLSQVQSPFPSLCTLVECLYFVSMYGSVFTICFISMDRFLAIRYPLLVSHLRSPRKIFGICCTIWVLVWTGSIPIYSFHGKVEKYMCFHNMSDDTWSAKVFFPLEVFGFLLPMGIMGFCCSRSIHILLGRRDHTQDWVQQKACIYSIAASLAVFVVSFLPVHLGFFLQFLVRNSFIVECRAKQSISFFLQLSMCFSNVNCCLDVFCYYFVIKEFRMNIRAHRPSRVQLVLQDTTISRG

Assay [2] concerns the target T1, G-protein coupled receptor 55. In words: Agonist activity at human GPR55 expressed in CHO cells assessed as induction of beta-arrestin recruitment at 10 uM after 90 mins by beta-galactosidase reporter gene assay relative to lysophosphotidylinositol. It is filed as functional, cell-based. Put shortly:
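Human GPR55 PathHunter CHO cells, 20000 cells/well seeded the day before, received test compound at 10 µM (final DMSO ≤1%) for 90 min. Detection reagent was then added and luminescence read after 60 min. Signal was normalized to that of 1 µM LPI.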
Background: Activated receptors often draw arrestin, which recruitment assays turn into a signal.

Assay [3] deals with T2, G-protein coupled receptor 35 (Homo sapiens, UniProt Q9HC97). In words: Agonist activity at human GPR35b expressed in CHO cells assessed as induction of beta-arrestin recruitment at 10 uM after 90 mins by beta-galactosidase reporter gene assay relative to zaprinast. In kind it is cell-based. The essentials: (§1)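 CHO β-arrestin-EA parental line transfected with human GPR35b, seeded at 20000 cells/well the day before. Compounds in DMSO were diluted 1:10 in medium or PBS (final DMSO ≤1%). After 90 min of incubation, detection reagent was added and luminescence measured 60 min later. Screening was at 10 µM.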
T2 sequence (Q9HC97 whole entry): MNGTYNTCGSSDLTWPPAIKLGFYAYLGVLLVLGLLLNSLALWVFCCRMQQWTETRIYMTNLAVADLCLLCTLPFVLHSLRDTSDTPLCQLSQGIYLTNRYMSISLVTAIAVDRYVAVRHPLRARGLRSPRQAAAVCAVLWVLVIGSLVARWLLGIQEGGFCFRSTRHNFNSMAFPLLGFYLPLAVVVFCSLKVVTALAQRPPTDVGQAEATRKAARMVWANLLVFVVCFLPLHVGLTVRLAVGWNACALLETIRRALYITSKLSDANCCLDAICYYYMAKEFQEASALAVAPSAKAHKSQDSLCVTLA

Assay [4] concerns the target T2, G-protein coupled receptor 35. The assay can be described thus: Agonist activity at human GPR35b expressed in CHO cells assessed as induction of beta-arrestin recruitment after 90 mins by beta-galactosidase reporter gene assay. In kind it is cell-based. Put shortly: as §1
Assay [5] addresses G protein-coupled receptor GPR35 (Rattus norvegicus) (UniProt Q33BM1). In words: Agonist activity at rat GPR35 expressed in CHO cells assessed as induction of beta-arrestin recruitment at 10 uM after 90 mins by beta-galactosidase reporter gene assay. In kind it is cell-based. The essentials:
(§2)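 Rat GPR35 expressed by transfecting a parental CHO β-arrestin-EA line; cells seeded at 20000/well the day before. Compounds (final DMSO ≤1%) were incubated 90 min, followed by detection reagent and a luminescence read after 60 min.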

The target of assay [6] is G-protein coupled receptor 35 (Mus musculus) (UniProt Q9ES90). In words: Agonist activity at mouse GPR35 expressed in CHO cells assessed as induction of beta-arrestin recruitment at 10 uM after 90 mins by beta-galactosidase reporter gene assay. It is filed as cell-based. The essentials: (§3)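 Mouse GPR35 introduced by transfection into a CHO β-arrestin-EA line; 20000 cells/well plated the day prior. After 90 min of compound exposure (final DMSO ≤1%), detection reagent was added and luminescence read after 60 min.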
Sequence of G-protein coupled receptor 35 (Mus musculus) (Q9ES90 whole entry): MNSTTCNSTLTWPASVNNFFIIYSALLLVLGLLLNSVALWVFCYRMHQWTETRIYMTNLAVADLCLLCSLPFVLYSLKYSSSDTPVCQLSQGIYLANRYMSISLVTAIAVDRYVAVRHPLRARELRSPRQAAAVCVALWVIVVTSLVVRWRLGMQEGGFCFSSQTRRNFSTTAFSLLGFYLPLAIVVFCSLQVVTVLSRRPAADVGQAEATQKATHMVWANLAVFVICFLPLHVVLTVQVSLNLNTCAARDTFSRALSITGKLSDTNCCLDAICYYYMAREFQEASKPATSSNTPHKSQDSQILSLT

The target in assay [7] is T2, G-protein coupled receptor 35. The assay can be described thus: Agonist activity at human GPR35 expressed in CHO cells assessed as induction of beta-arrestin recruitment at 10 uM after 90 mins by beta-galactosidase reporter gene assay relative to zaprinast. In kind it is cell-based. Put shortly:
(§4)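 PathHunter enzyme-fragment complementation in CHO cells stably expressing β-arrestin-EA and tagged human GPR35, seeded at 20000 cells/well the day before. DMSO dilutions were further diluted 1:10 (final DMSO ≤1%). Cells were incubated 90 min, then detection reagent was added and luminescence read after 60 min.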

Assay [8] shares this target. The assay can be described thus: Agonist activity at human GPR35 expressed in CHO cells assessed as induction of beta-arrestin recruitment after 90 mins by beta-galactosidase reporter gene assay. In kind it is cell-based. Put shortly:
as §4

In assay [9] the target is G protein-coupled receptor GPR35 (Rattus norvegicus, UniProt Q33BM1). The assay can be described thus: Agonist activity at rat GPR35 expressed in CHO cells assessed as induction of beta-arrestin recruitment after 90 mins by beta-galactosidase reporter gene assay. It is filed as cell-based. The essentials: as §2
Sequence of G protein-coupled receptor GPR35 (Q33BM1 whole entry): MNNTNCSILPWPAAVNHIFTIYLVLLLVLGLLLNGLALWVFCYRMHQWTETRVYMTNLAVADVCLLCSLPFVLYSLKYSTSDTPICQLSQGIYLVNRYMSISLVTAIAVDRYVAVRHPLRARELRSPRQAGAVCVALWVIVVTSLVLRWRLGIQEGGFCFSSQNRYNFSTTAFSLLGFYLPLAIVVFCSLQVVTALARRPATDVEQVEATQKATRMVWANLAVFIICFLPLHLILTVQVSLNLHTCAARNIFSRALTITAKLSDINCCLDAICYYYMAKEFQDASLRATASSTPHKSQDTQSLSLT
Assay [10] addresses G-protein coupled receptor 35 (Mus musculus, UniProt Q9ES90). The assay can be described thus: Agonist activity at mouse GPR35 expressed in CHO cells assessed as induction of beta-arrestin recruitment after 90 mins by beta-galactosidase reporter gene assay. It is filed as cell-based. The essentials:
as §3

In assay [11] the target is G protein-coupled receptor GPR35 (Rattus norvegicus) (UniProt Q33BM1). In words: Agonist activity at rat GPR35 expressed in CHO cells assessed as induction of beta-arrestin recruitment at 10 uM after 90 mins by beta-galactosidase reporter gene assay relative to zaprinast. It is filed as cell-based. Put shortly:
as §2

Assay [12] deals with G-protein coupled receptor 35 (Mus musculus) (UniProt Q9ES90). In words: Agonist activity at mouse GPR35 expressed in CHO cells assessed as induction of beta-arrestin recruitment at 10 uM after 90 mins by beta-galactosidase reporter gene assay relative to zaprinast. In kind it is cell-based. The essentials:
as §3

pEC50: −log10 of the molar value.

Sequence of G-protein coupled receptor 35 (Mus musculus, UniProt Q9ES90) (Q9ES90 whole entry): as the sequence (Q9ES90 whole entry) above
Sequence of G protein-coupled receptor GPR35 (Rattus norvegicus) (Q33BM1 as listed by the source): as the sequence (Q33BM1 whole entry) above

Usually inhibition stands for the share of the control response that was lost under treatment. As a reminder, the Emax is the greatest response seen or fitted, relative to the assay's reference. The term pEC50 denotes −log10 of the EC50, conventionally taken in molar units. For `O=C(Nc1cccc2c(=O)cc(C(=O)O)oc12)c1ccc(Br)cc1`, the inhibition in assay [1] was 9%. Also, the Activity in [2] was determined as 8%; in assay [5] it was 49%; in assay [6], 28%. Moreover, the maximal effect (Emax) turned out to be 113% in assay [3] and 122% in assay [7]. The pEC50 in assay [4] was 6.17; in assay [8], 6.09.
For `CCCOc1ccccc1-c1nc2nn[nH]c2c(=O)[nH]1` [ZAPRINAST], the negative logarithm of the EC50 (pEC50) in assay [9] is 7.21; in assay [10] it was 5.80.
As for `O=C(O)c1cc(=O)c2cc(F)cc(NC(=O)c3ccc(Cl)cc3Cl)c2o1`, in assay [1], the inhibition stood at 18%. In addition, the results for the Activity in assay [2], in assay [5] and in assay [6] were -8%, 46% and 24%, respectively. In addition, the results for the Emax in assay [3] and in [7] were 110% and 113%, respectively. In addition, the pEC50 in [4] was 7.69; in assay [8], 7.77.
For the compound `O=C(Nc1cc(Br)cc2c(=O)cc(C(=O)O)oc12)c1ccc(Cl)c(Cl)c1`, the inhibition in assay [1] amounted to 47%. Also, the results for the Activity in assay [2] and in assay [6] were 16% and 29%, respectively. Besides, the Emax in assay [3] is 109%; in [11], 62%; in assay [7], 110%. Moreover, the pEC50 in [4] is 7.57; in assay [9], 5.49; in assay [8] it was 7.81.
Take `COc1ccc(C(=O)Nc2cc(Cl)cc3c(=O)cc(C(=O)O)oc23)cc1`: in assay [1], the inhibition is 47%. For the same compound, the Activity is -2% in assay [2] and 34% in assay [6]. Moreover, the Emax in [3] was 125%; in assay [11] it was 86%; in assay [7], 110%. For the same compound, the pEC50 in [4] is 7.54; in assay [9], 5.74; in [8], 7.77.
As for `COc1ccccc1C(=O)Nc1cc(Br)cc2c(=O)cc(C(=O)O)oc12`, the inhibition in assay [1] was found to be 44%. Further, the Activity in [2] turned out to be 9%. For the same compound, the Emax in assay [11] came out at 73%; in [12] it was 71%; in assay [7] it was 91%. For the same compound, the pEC50 was 5.96 in assay [9], 5.31 in assay [10] and 5.78 in assay [8].
As for `Cc1cccc(C(=O)Nc2cc(Br)cc3c(=O)cc(C(=O)O)oc23)c1`, the inhibition in assay [1] amounted to 46%. Besides, the Activity in assay [2] was -8%; in [6], 27%. Further, the figures for the Emax in assay [3], in assay [11] and in assay [7] were 111%, 79% and 138%, respectively. For the same compound, the pEC50 in assay [4] was 6.16; in assay [9], 5.68; in assay [8], 6.07.
As to `O=C1N/C(=N/c2ccccc2F)S/C1=C\c1ccc(C(=O)O)cc1`, the pEC50 in assay [9] was 5.10; in assay [10], 4.77.
For `O=C(Nc1cc(Br)cc2c(=O)cc(C(=O)O)oc12)c1ccc(Cl)cc1`, in [1], the inhibition stood at 40%. Moreover, the Activity is 12% in [2], 47% in assay [5] and 27% in [6]. Further, the Emax in assay [3] worked out at 130%; in assay [7] it was 115%. The results for the pEC50 in [4] and in [8] were 7.39 and 7.60, respectively.
In the case of `O=C(O)c1cc(=O)c2cc(Br)cc(NC(=O)c3ccc(Cl)cc3Cl)c2o1`, the inhibition in [1] is 43%. Further, the Activity in assay [2] was determined as 10%; in assay [5], 32%; in assay [6], 12%. Besides, the results for the Emax in assay [3] and in assay [7] were 116% and 110%, respectively. Further, the pEC50 in assay [4] was 7.46; in assay [8] it was 7.79.
For `O=C(Nc1cc(Br)cc2c(=O)cc(C(=O)O)oc12)c1ccc2c(c1)OCO2`, in [1], the inhibition amounted to 46%. Besides, the results for the Activity in [2] and in assay [6] were 9% and 34%, respectively. Further, the values for the maximum response (Emax) in assay [3], in assay [11] and in assay [7] were 118%, 86% and 107%, respectively. Also, the pEC50 in assay [4] was 6.89; in assay [9], 5.69; in [8], 7.22.
